# Measurements as given in ChEMBL document CHEMBL1152649, “Synthesis, cytotoxicity and human telomerase inhibition activities of a series of 1,2-heteroannelated anthraquinones and anthra[1,2-d]imidazole-6,11-dione homologues” (2009).
# Activity calls are given as the source filed them. The rule behind the calls is not given here.
# Experiments:
# [1] = system: MDA-MB-231; test: Antiproliferative activity against human MDA-MB-231 cells assessed as cell growth at 10 uM; type: functional; details: read-out: Activity
# In short: (§1)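 NCI 60 cell line panel, single-dose screen (10^-5 M) run by the developmental therapeutics program protocol. Results are given as growth percent of treated cells relative to untreated control cells for each line.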
# [2] = biological target: Telomerase reverse transcriptase (Homo sapiens) (UniProt O14746); test: Inhibition of TERT in human H1299 cells assessed as residual transcriptional activity at 100 uM after 24 hrs by SEAP reporter gene assay; values are per cent of control
# [3] = system: LOX IMVI; test: Antiproliferative activity against human LOXIMVI cells assessed as cell growth at 10 uM; type: functional; details: read-out: Activity; in short: as §1
# [4] = system: A549; test: Antiproliferative activity against human A549 cells assessed as cell growth at 10 uM; type: functional; details: read-out: Activity; in short: as §1
# [5] = system: HCC 2998; test: Antiproliferative activity against human HCC2998 cells assessed as cell growth at 10 uM; type: functional; details: read-out: Activity; in short: as §1
# [6] = system: NCI-H322M; test: Antiproliferative activity against human NCI-H322M cells assessed as cell growth at 10 uM; type: functional; details: read-out: Activity; in short: as §1
# [7] = system: HOP-92; test: Antiproliferative activity against human HOP92 cells assessed as cell growth at 10 uM; type: functional; details: read-out: Activity; in short: as §1
# [8] = system: TK-10; test: Antiproliferative activity against human TK10 cells assessed as cell growth at 10 uM; type: functional; details: read-out: Activity
# In short: (§2)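 NCI 60 cell line panel, single dose (10^-5 M), run per the Developmental Therapeutics Program protocol (one dose mean graph). Each result is the growth percentage of treated cells relative to untreated control cells.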
# [9] = system: ACHN; test: Antiproliferative activity against human ACHN cells assessed as cell growth at 10 uM; type: functional; details: read-out: Activity; in short: as §1
# [10] = system: NCI-H460; test: Antiproliferative activity against human NCI-H460 cells assessed as cell growth at 10 uM; type: functional; details: read-out: Activity; in short: as §1
# [11] = system: OVCAR-8; test: Antiproliferative activity against human OVCAR8 cells assessed as cell growth at 10 uM; type: functional; details: read-out: Activity; in short: as §1
# [12] = system: KM12; test: Antiproliferative activity against human KM12 cells assessed as cell growth at 10 uM; type: functional; details: read-out: Activity; in short: as §1
# [13] = system: MCF7; test: Antiproliferative activity against human MCF7 cells assessed as cell growth at 10 uM; type: functional; details: read-out: Activity; in short: as §1
# [14] = system: UO-31; test: Antiproliferative activity against human UO31 cells assessed as cell growth at 10 uM; type: functional; details: read-out: Activity; in short: as §2
# [15] = biological target: Telomerase reverse transcriptase (Homo sapiens) (UniProt O14746); test: Inhibition of telomerase in human H1299 cells up to 100 uM by TRAP assay; type: cell-based
# In short: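 PCR-based telomeric repeat amplification protocol (TRAP). The telomerase source was total lysate of H1299 lung cancer cells, with protein measured against BSA standards. Controls were extract without inhibitor and RNase A-treated extract.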
# [16] = Antiproliferative activity against human RPMI8266 cells assessed as cell growth at 10 uM; type: functional; details: read-out: Activity; in short: as §1
# [17] = system: HOP-92; test: Growth inhibition of human HOP92 cells; type: functional
# In short: (§3)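 NCI 60 cancer cell line screen run per the Developmental Therapeutics Program protocol. Dose–response curves were plotted against log10 drug concentration for each cell line within its subpanel, and mean graph midpoint values were calculated.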
# [18] = system: LOX IMVI; test: Growth inhibition of human LOXIMVI cells; type: functional; in short: as §3
# [19] = system: NCI-H226; test: Growth inhibition of human NCI-H226 cells; type: functional; in short: as §3
# [20] = system: SF-268; test: Growth inhibition of human SF268 cells; type: functional
# In short: (§4)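 Assayed in the NCI 60 human cancer cell line panel under the Developmental Therapeutics Program protocol. For each line, dose–response curves were plotted against log10 drug concentration. In the one-dose screen at 10^-5 M, growth was given as percent of untreated control cells, and mean graph midpoint values were averaged.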
# [21] = system: ACHN; test: Growth inhibition of human ACHN cells; type: functional; in short: as §3
# [22] = system: SNB-75; test: Growth inhibition of human SNB75 cells; type: functional; in short: as §4
# [23] = system: U-251; test: Growth inhibition of human U251 cells; type: functional; in short: as §4
# [24] = system: A549; test: Growth inhibition of human A549 cells; type: functional; in short: as §3
# [25] = system: MOLT-4; test: Growth inhibition of human MOLT4 cells; type: functional; in short: as §3
# [26] = system: HOP-62; test: Growth inhibition of human HOP62 cells; type: functional; in short: as §3
# [27] = system: K562; test: Growth inhibition of human K562 cells; type: functional; in short: as §3
# [28] = system: UACC-257; test: Growth inhibition of human UACC257 cells; type: functional; in short: as §4
# [29] = system: T47D; test: Growth inhibition of human T47D cells; type: functional; in short: as §4
# [30] = system: SF-539; test: Growth inhibition of human SF539 cells; type: functional; in short: as §4
# [31] = system: OVCAR-3; test: Growth inhibition of human OVCAR-3 cells; type: functional; in short: as §3
# [32] = system: TK-10; test: Growth inhibition of human TK10 cells; type: functional; in short: as §4
# [33] = system: MCF7; test: Growth inhibition of human MCF7 cells; type: functional; in short: as §3
# [34] = system: PC-3; test: Growth inhibition of human PC3 cells; type: functional; in short: as §4
# [35] = system: HCT-15; test: Growth inhibition of human HCT15 cells; type: functional; in short: as §3
# [36] = system: A498; test: Growth inhibition of human A498 cells; type: functional; in short: as §3
# [37] = system: OVCAR-5; test: Growth inhibition of human OVCAR5 cells; type: functional; in short: as §3
# [38] = system: SK-MEL-5; test: Growth inhibition of human SK-MEL-5 cells; type: functional; in short: as §4
# [39] = system: KM12; test: Growth inhibition of human KM12 cells; type: functional; in short: as §3
# [40] = system: BT-549; test: Growth inhibition of human BT549 cells; type: functional; in short: as §3
# [41] = system: OVCAR-8; test: Growth inhibition of human OVCAR8 cells; type: functional; in short: as §3
# [42] = read-out: LC50 (the source's name)
# Chain of Telomerase reverse transcriptase (Homo sapiens) (O14746 whole entry): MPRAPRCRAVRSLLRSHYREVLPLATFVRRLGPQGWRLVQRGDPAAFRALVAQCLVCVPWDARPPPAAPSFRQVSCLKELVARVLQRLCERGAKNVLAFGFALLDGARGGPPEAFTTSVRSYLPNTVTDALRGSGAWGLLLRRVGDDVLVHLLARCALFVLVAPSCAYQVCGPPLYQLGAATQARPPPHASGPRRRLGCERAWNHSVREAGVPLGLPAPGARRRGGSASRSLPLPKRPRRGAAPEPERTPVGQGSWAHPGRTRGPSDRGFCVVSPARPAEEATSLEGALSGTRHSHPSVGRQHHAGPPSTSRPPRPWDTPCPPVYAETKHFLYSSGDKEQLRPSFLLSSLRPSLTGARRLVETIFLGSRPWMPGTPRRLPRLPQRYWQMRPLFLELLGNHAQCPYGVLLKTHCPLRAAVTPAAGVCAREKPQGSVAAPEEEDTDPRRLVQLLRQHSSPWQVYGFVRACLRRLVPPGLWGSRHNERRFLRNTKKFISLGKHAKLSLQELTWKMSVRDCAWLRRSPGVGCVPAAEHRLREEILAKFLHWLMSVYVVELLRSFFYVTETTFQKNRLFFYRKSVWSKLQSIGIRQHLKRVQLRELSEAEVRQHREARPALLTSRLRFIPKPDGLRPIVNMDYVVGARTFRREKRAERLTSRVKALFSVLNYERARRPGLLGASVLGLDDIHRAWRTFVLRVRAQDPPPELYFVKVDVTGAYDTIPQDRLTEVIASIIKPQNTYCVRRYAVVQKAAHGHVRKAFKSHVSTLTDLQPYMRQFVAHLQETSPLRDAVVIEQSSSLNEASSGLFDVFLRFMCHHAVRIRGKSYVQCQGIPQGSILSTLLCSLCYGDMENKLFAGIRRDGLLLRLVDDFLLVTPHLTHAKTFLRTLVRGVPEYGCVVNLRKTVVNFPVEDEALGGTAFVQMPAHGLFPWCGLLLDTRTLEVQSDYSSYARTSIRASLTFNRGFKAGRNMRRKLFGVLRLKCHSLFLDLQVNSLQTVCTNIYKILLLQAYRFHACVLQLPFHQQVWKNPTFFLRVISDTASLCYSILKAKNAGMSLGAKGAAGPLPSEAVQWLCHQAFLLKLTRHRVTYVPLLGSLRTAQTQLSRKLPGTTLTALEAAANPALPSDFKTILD
structure (smiles),measurement,setting,value
Cc1ccc(-c2nc3ccc4c(c3[nH]2)C(=O)c2ccccc2C4=O)cc1,growth at 10 µM,[1],97.6%
same,residual activity,[2],29%
same,growth at 10 µM,[3],104%
same,growth at 10 µM,[4],55.7%
same,growth at 10 µM,[5],104%
same,growth at 10 µM,[6],84.6%
same,growth at 10 µM,[7],77.3%
same,growth at 10 µM,[8],154%
same,growth at 10 µM,[9],101%
same,growth at 10 µM,[10],93.6%
same,growth at 10 µM,[11],96.4%
same,growth at 10 µM,[12],106%
same,growth at 10 µM,[13],41.9%
same,growth at 10 µM,[14],75.2%
same,inhibition,[15],inactive
same,growth at 10 µM,[16],91.5%
CN(C)c1ccc(-c2nc3ccc4c(c3[nH]2)C(=O)c2ccccc2C4=O)cc1,growth at 10 µM,[1],94.4%
same,residual activity,[2],21%
same,growth at 10 µM,[3],90.5%
same,growth at 10 µM,[4],113%
same,growth at 10 µM,[5],109%
same,growth at 10 µM,[6],94.8%
same,growth at 10 µM,[7],89.9%
same,growth at 10 µM,[8],116%
same,growth at 10 µM,[9],96.2%
same,growth at 10 µM,[10],101%
same,growth at 10 µM,[11],111%
same,growth at 10 µM,[12],98%
same,growth at 10 µM,[13],67.4%
same,growth at 10 µM,[14],75.5%
same,inhibition,[15],inactive
same,growth at 10 µM,[16],78.4%
O=C1c2ccccc2C(=O)c2c1ccc1nc(-c3ccc(Br)cc3)[nH]c21,growth at 10 µM,[1],92.3%
same,residual activity,[2],36%
same,growth at 10 µM,[3],102%
same,growth at 10 µM,[4],95%
same,growth at 10 µM,[5],98.1%
same,growth at 10 µM,[6],167%
same,growth at 10 µM,[7],83.5%
same,growth at 10 µM,[8],280%
same,growth at 10 µM,[9],91.4%
same,growth at 10 µM,[10],96.2%
same,growth at 10 µM,[11],96.3%
same,growth at 10 µM,[12],102%
same,growth at 10 µM,[13],75.3%
same,growth at 10 µM,[14],66.2%
same,inhibition,[15],inactive
same,growth at 10 µM,[16],95.2%
CCc1nc2ccc3c(c2[nH]1)C(=O)c1ccccc1C3=O,GI50,[17],9.84 µM
same,TGI,[17],7.58 µM
same,CC50,[17]; [42],> 100 µM
same,GI50,[18],4.56 µM
same,TGI,[18],> 100 µM
same,CC50,[18]; [42],> 100 µM
same,GI50,[19],2.46 µM
same,TGI,[19],> 100 µM
same,CC50,[19]; [42],> 100 µM
same,growth at 10 µM,[1],78%
same,GI50,[20],20.3 µM
same,TGI,[20],> 1000 µM
same,CC50,[20]; [42],> 100 µM
same,GI50,[21],3.29 µM
same,TGI,[21],> 100 µM
same,CC50,[21]; [42],> 100 µM
same,residual activity,[2],25%
same,growth at 10 µM,[3],40%
same,growth at 10 µM,[4],68.2%
same,GI50,[22],62.5 µM
same,TGI,[22],> 100 µM
same,CC50,[22]; [42],> 100 µM
same,GI50,[23],16.3 µM
same,TGI,[23],> 100 µM
same,CC50,[23]; [42],> 100 µM
same,GI50,[24],28.5 µM
same,TGI,[24],> 100 µM
same,CC50,[24]; [42],> 100 µM
same,growth at 10 µM,[5],67.7%
same,growth at 10 µM,[6],31.4%
same,GI50,[25],4.22 µM
same,TGI,[25],> 100 µM
same,CC50,[25]; [42],> 100 µM
same,growth at 10 µM,[7],41.4%
same,GI50,[26],32.2 µM
same,TGI,[26],> 100 µM
same,CC50,[26]; [42],> 100 µM
same,GI50,[27],> 100 µM
same,TGI,[27],> 100 µM
same,GI50,[28],47.2 µM
same,TGI,[28],> 100 µM
same,CC50,[28]; [42],> 100 µM
same,growth at 10 µM,[8],33.8%
same,GI50,[29],3.3 µM
same,TGI,[29],> 100 µM
same,growth at 10 µM,[9],25%
same,GI50,[30],11.7 µM
same,TGI,[30],> 100 µM
same,CC50,[30]; [42],> 100 µM
same,growth at 10 µM,[10],59.8%
same,GI50,[31],16.5 µM
same,TGI,[31],> 100 µM
same,CC50,[31]; [42],> 100 µM
same,growth at 10 µM,[11],72.9%
same,growth at 10 µM,[12],72.9%
same,GI50,[32],12.1 µM
same,TGI,[32],> 100 µM
same,CC50,[32]; [42],> 100 µM
same,GI50,[33],13 µM
same,TGI,[33],> 100 µM
same,CC50,[33]; [42],> 100 µM
same,GI50,[34],28.2 µM
same,TGI,[34],> 100 µM
same,CC50,[34]; [42],> 100 µM
same,growth at 10 µM,[13],69.8%
same,growth at 10 µM,[14],23.9%
same,GI50,[35],3.39 µM
same,TGI,[35],> 100 µM
same,CC50,[35]; [42],> 100 µM
same,inhibition,[15],inactive
same,GI50,[36],> 100 µM
same,TGI,[36],> 100 µM
same,CC50,[36]; [42],> 100 µM
same,GI50,[37],77.4 µM
same,TGI,[37],> 100 µM
same,CC50,[37]; [42],> 100 µM
same,GI50,[38],12.7 µM
same,TGI,[38],59.1 µM
same,CC50,[38]; [42],> 100 µM
same,GI50,[39],7.69 µM
same,TGI,[39],> 100 µM
same,CC50,[39]; [42],> 100 µM
same,GI50,[40],9.3 µM
same,TGI,[40],> 100 µM
same,growth at 10 µM,[16],56.2%
same,GI50,[41],23.2 µM
same,TGI,[41],> 100 µM
same,CC50,[41]; [42],> 100 µM
